pEC50: −log10 of the molar value. Converted amounts (≈) assume the structure as drawn. The source made the active and inactive calls. The rule behind the calls is not given here.
Assays:
Pyruvate kinase PKM [1] = biological target: T1, Pyruvate kinase PKM (Homo sapiens, UniProt P14618); experiment: Activation of human PKM2 assessed as production of ATP at infinite concentration after 10 mins by lactate dehydrogenase-coupled enzyme assay relative to FBP
In short: (§1)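 Coupled to lactate dehydrogenase, NADH loss read as the drop in absorbance at 340 nm. Reaction: 2nM human PKM2 (cleaved N-term his, 1-531), 2 mM PEP, 0.35 mM NADH, 4 units/mL LDH in 50 mM Tris pH 7.5 with KCl and 5 mM MgCl2. Compound preincubated 10 minutes at 32 °C, then 0.5mM ADP starts the reaction. Duplicates; 10-point curves; asymptote max = % activation at infinite concentration.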
Target sequence in this assay (P14618 2-531 limits assumed): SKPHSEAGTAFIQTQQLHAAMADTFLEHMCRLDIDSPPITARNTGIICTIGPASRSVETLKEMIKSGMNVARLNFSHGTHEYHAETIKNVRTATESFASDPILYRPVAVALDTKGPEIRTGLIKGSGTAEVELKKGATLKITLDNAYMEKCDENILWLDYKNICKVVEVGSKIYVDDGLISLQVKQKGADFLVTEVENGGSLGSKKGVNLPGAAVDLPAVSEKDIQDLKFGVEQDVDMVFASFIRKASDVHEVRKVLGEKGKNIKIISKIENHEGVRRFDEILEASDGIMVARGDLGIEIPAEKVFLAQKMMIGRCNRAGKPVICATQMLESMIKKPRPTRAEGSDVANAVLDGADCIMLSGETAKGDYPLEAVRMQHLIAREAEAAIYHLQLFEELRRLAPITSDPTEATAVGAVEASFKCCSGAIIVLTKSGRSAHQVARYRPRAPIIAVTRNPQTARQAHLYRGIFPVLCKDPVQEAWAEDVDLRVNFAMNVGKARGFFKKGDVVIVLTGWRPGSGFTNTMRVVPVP

[2] = Intrinsic clearance in human liver microsomes; format: ADME, Microsome; settings: read-out: CLH
[3] = Passive permeability from apical to basolateral side of dog RRCK cells; format: ADME, cell-based, Canis lupus familiaris, MDCKII-LE; settings: MDCK, read-out: permeability
[4] = Kinetic solubility of the compound at pH 7.4; format: physicochemical; settings: buffer, read-out: Kinetic_solubility
Pyruvate kinase PKM [5] = biological target: T1, Pyruvate kinase PKM; experiment: Activation of PKM2 in human Snu182 cells assessed as extracellular acidification rate at 10 uM after 18 hrs; format: cell-based
In short: (§2)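 Snu182 cells seeded at 12k/well in RPMI with 10% FBS and 2 mM glutamine, cultured overnight, then given 10 µM compound for 18 h at 37°C, 5% CO2. Medium switched to XF DMEM with 5 mM glucose plus 10 µM compound; OCR and ECAR measured on a Seahorse XF96 analyzer.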
Target sequence in this assay (P14618 2-531 limits assumed): as above

HuH-1 (human) = experiment: Antiproliferative activity against human HuH1 cells at 10 uM after 5 days
Pyruvate kinase PKM [6] = biological target: T1, Pyruvate kinase PKM; experiment: Activation of PKM2 in human Snu182 cells assessed as oxygen consumption rate at 10 uM after 18 hrs; format: cell-based; in short: as §2
Target sequence in this assay (P14618 2-531 limits assumed): as above

Pyruvate kinase PKM [7] = biological target: T1, Pyruvate kinase PKM; experiment: Activation of PKM2 in human Huh7 cells assessed as formation of enzyme tetramers; format: cell-based; settings: Huh-7
Target sequence in this assay (P14618 2-531 limits assumed): as above

Pyruvate kinase PKM [8] = biological target: T1, Pyruvate kinase PKM; experiment: Activation of PKM2 in human Huh7 cells assessed as production of pyruvate and ATP by fluorescence assay; format: cell-based, Huh-7
In short: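 Huh7 hepatocellular carcinoma cells were treated with compound and lysed, and the lysate was given PEP and ADP. The pyruvate formed was oxidized by pyruvate oxidase, and the fluorescence, proportional to pyruvate, was read as cellular pyruvate kinase activity.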
Target sequence in this assay (P14618 whole entry): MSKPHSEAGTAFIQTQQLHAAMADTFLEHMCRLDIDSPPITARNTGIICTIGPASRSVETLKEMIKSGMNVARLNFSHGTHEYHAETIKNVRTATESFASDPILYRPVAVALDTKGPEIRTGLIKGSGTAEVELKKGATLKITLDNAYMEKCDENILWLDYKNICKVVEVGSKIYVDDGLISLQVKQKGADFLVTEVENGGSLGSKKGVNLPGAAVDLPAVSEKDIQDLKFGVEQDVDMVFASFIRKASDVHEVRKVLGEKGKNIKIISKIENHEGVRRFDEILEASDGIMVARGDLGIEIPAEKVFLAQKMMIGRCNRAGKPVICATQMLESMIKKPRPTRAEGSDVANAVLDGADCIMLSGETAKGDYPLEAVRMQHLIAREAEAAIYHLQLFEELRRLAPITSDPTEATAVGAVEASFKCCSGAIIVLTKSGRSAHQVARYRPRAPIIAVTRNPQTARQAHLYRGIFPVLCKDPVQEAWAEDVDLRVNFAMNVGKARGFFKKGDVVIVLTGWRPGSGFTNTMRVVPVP

SNU-449 = experiment: Antiproliferative activity against human SNU449 cells at 10 uM after 5 days; format: functional, cell-based
In short: (§3)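 Cells plated in Optimem-GlutaMax medium and cultured overnight before exposure to 10 µM compound. Viability measured with CytoTox-Glo after 5 days of treatment.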

JHH2 = experiment: Antiproliferative activity against human JHH2 cells at 10 uM after 5 days; format: functional, cell-based; in short: as §3
HT-29 = experiment: Antiproliferative activity against human HT-29 cells at 10 uM after 5 days; format: functional; settings: HT-29, 120 h; in short: as §3
SNU-182 = experiment: Antiproliferative activity against human SNU182 cells at 10 uM after 5 days; format: functional, cell-based; in short: as §3
Pyruvate kinase PKM [9] = biological target: T1, Pyruvate kinase PKM; experiment: Activation of human PKM2 assessed as production of ATP at 10 uM after 10 mins by high-throughput screening assay relative to control
In short: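 High-throughput screen in which PKM2 activity was read as ATP production by luminescence, reported as % activation at 10 µM.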
Target sequence in this assay (P14618 2-531 limits assumed): as the sequence (P14618 2-531 limits assumed) above

Pyruvate kinase PKM [10] = biological target: T1, Pyruvate kinase PKM; experiment: Activation of human PKM2 assessed as production of ATP at 10 uM after 10 mins by lactate dehydrogenase-coupled enzyme assay; in short: as §1
Target sequence in this assay (P14618 2-531 limits assumed): as above

Row | SMILES | max activation (Pyruvate kinase PKM [1]) [%] | microsomal CLint [2] [µL/min/mg] | Papp A→B [3] [×10⁻⁶ cm/s] | solubility kinetic [4] [µM] | further results
1 | O=c1cc(Cn2cnc3ccccc32)nc2scc(-c3ccccc3)n12 | 167 | 8 | 11.5 |  | 
2 | O=c1cc(Cn2cnc3ccccc32)nc2ccc(Cl)cn12 | 156 | < 8 | 22.2 | 558 (≈ 173 µg/mL) | 
3 | CCc1nn2c(=O)cc(Cn3cnc4ccccc43)nc2s1 | 140 | 8 | 17.6 |  | 
4 | COc1cccc(NS(=O)(=O)c2cc3c(cc2Cl)NC(=O)CO3)c1 | 108 | 22.4 | 8.8 | 8.6 (≈ 3.17 µg/mL) | Activity (Pyruvate kinase PKM [5]): 91.4%; Activity (HuH-1 (human)): inactive; Activity (Pyruvate kinase PKM [6]): 85.7%; Activity (Pyruvate kinase PKM [7]): Active; pEC50 (Pyruvate kinase PKM [8]): 7.66; Activity (SNU-449): inactive; Activity (JHH2): inactive; inhibition at 10 µM (HT-29): 26.8%; Activity (SNU-182): inactive
5 | O=c1cc(Cn2cnc3ccccc32)nc2ccccn12 | 161 |  |  |  | 
6 | Cc1csc2nc(Cn3cnc4ccccc43)cc(=O)n12 | 136 | 8 | 23.4 | 117 (≈ 34.7 µg/mL) | 
7 | COc1ccc2nc(Cn3cnc4ccccc43)cc(=O)n2c1 | 123 | < 8 | 25.8 | 580 (≈ 178 µg/mL) | 
8 | Cc1ccc2nc(Cn3c(Cc4ccccc4)nc4ccccc43)cc(=O)n2c1 | 148 |  |  |  | Activity (Pyruvate kinase PKM [9]): 155%
9 | Cc1sc2nc(Cn3cnc4ccccc43)cc(=O)n2c1C | 160 | 12.5 | 22.9 | 141 (≈ 43.8 µg/mL) | 
10 | Cc1cccn2c(=O)cc(Cn3cnc4ccccc43)nc12 | 172 | 17.8 | 24.2 | 529 (≈ 154 µg/mL) | 
11 | Cc1ccc2nc(Cn3c(C)nc4ccccc43)cc(=O)n2c1 |  |  |  |  | max activation (Pyruvate kinase PKM [10]): 73%
12 | O=c1cc(Cn2cnc3ccccc32)nc2sccn12 | 162 | 8 | 17.3 | 569 (≈ 161 µg/mL) | 
13 | Cc1cn2c(=O)cc(Cn3cnc4ccccc43)nc2s1 | 189 | 8 | 14.3 |  | 
14 | CCc1ccc(C)n2c(=O)cc(Cn3cnc4ccccc43)nc12 | 135 | 184 | 16.2 |  | 
15 | Cc1ccn2c(=O)cc(Cn3cnc4ccccc43)nc2c1 | 161 | 13.3 | 21.3 | 586 (≈ 170 µg/mL) | 
16 | Cc1ccc2nc(Cn3cnc4ccccc43)cc(=O)n2c1 | 149 |  |  |  | 
